High-throughput results (PubChem BioAssay)
Only some compounds are listed: those with a hit (about 2% of all), similar ones and a draw of the others.
core dimer inh: inhibitors of HCV core protein dimerization, primary screen, biochemical, TR-FRET, high-throughput. inhibition, % at 5 µM. TR-FRET GST/Flag-core106 dimerization, 1536-well. 300,000 compounds, 0.33% hits;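 active means inhibition above the mean of all tested compounds plus 3 SD, set per screening campaign, cut at about 45% in these data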
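assay system = GST-tagged and Flag-tagged HCV core protein residues 1-106 | controls = unlabelled core106 and no-GST-core106 wells | incubation = compound-protein-antibody incubation 4 h at 22.5 °C | probe or stimulus = Eu donor and XL665 acceptor anti-tag antibodies | read-out = % inhibition based on acceptor/donor emission ratio | signal = TR-FRET 671 and 617 nm emission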
DNA FID counter-1: compounds displacing fluorescent DNA intercalator, primary screen, artefact control for HCV NS3 helicase inhibitor project, biochemical, FID fluorescence; AID 1845, 2009; inhibition, % at 7.9 µM; 290,000 compounds, 0.17% hits; DNA fluorescent intercalator displacement; in the data active means inhibition above about 37%;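 further: higher means more ethidium bromide displaced from hairpin DNA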
PABP FP inh: PABP poly(A) RNA binding inhibitors, primary screen, biochemical, fluorescence polarization, uHTS; Polyadenylate-binding protein 1 (Homo sapiens), P11940; inhibition, % at 35 µM; 290,000 compounds, 1% hits; AID 2014, 2009;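 further: calls also rest on retests at 20 µM and on dose response follow-up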
PABP1 MLLE inh: inhibitors of PABP1 MLLE–PAM2 peptide binding, primary screen, biochemical, fluorescence polarization, FITC-PAM2, GST-MLLE; inhibition, % at 20 µM; Polyadenylate-binding protein 1 (Homo sapiens), P11940; 360,000 compounds, 0.36% hits; AID 588489, 2011; in the data active means inhibition above about 35%, passing the limit was not always enough
eIF4H inh: human eIF4H binding inhibitors, primary screen, translation initiation inhibitor project, biochemical, uHTS, fluorescence polarization. inhibition, % at 35 µM. Eukaryotic translation initiation factor 4H (Homo sapiens), Q15056. 290,000 compounds, 0.94% hits. eIF4H fluorescence polarization binding assay;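 further: calls also rest on retests at 20 µM and on dose response follow-up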
HCV NS3 hel inh: inhibitors of HCV NS3 helicase, primary screen, biochemical, Cy5 molecular beacon fluorescence; NS3 helicase DNA unwinding; Hepatitis C virus NS3 helicase; 290,000 compounds, 0.56% hits; inhibition, % at 10.9 µM;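 active means inhibition above the mean of all tested compounds plus 3 SD, set per campaign, cut at about 35% in these data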
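Material: hepatitis C virus NS3 helicase domain fragment enzyme; measured by: Cy5 fluorescence, 0 and 60 min reads; control set: DMSO and thioflavine S; incubation: 60 min unwinding reaction at 25 °C after ATP addition; read-out basis: % inhibition from 60/0 min fluorescence ratio, DMSO 0%, thioflavine S 100%; repeats: singlicate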
NS3 hel confirm: HCV NS3 helicase inhibitors, retest, confirmation, biochemical, Cy5 molecular beacon fluorescence, triplicate. shares compounds with HCV NS3 hel inh. NS3 helicase DNA unwinding. inhibition, % at 10.9 µM. 1,600 compounds, 31% hits;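 active means inhibition above the mean of all tested compounds plus 3 SD, cutoff set per campaign, cut at about 36% in these data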
DNA FID counter-2: compounds displacing fluorescent DNA intercalator, artefact control for HCV NS3 helicase inhibitor project, biochemical, FID fluorescence, triplicate; shares compounds with HCV NS3 hel inh; DNA fluorescent intercalator displacement; inhibition, % at 7.9 µM; 1,600 compounds, 4% hits; in the data active means inhibition above about 37%;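 further: higher means more displacement of ethidium bromide from the DNA hairpin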
DNA FID DR: compounds displacing fluorescent intercalator from DNA, dose response, counter-screen for HCV NS3 helicase inhibitor project, biochemical, fluorescence; shares compounds with HCV NS3 hel inh; fluorescent intercalator displacement from DNA; IC50, µM; 120 tested, under 10 active; AID 2172, 2009
Large screens that a line does not name were inactive (follow-up assays come after a bar, where shown). Unless noted, how the calls were made is not given here.

CCCCNC(=O)Oc1cc(CCl)on1	none (no result: PABP1 MLLE inh)
O=C(Nc1ccon1)c1ccc(N2CCCCC2)c([N+](=O)[O-])c1	none
COc1ccccc1-c1cccc([C@@H]2C[C@H]3[C@H](CON3C)CN2S(=O)(=O)c2ccccc2C)c1	none (no result: core dimer inh, DNA FID counter-1, PABP FP inh, eIF4H inh, HCV NS3 hel inh)
N#Cc1ccc(CN2CCN(C(=O)CCNS(=O)(=O)c3ccc(F)c(Cl)c3)CC2)cc1	none (no result: core dimer inh, DNA FID counter-1, PABP FP inh, eIF4H inh, HCV NS3 hel inh)
O=C1NN(c2ccccc2)C(=O)/C1=C/c1ccc(Sc2cccc3ccccc23)o1	HCV NS3 hel inh 53.5 | NS3 hel confirm 75.1 | DNA FID counter-2 inactive | DNA FID DR inactive
CN(C)c1ccc(N=C/C=C2/N(C)c3ccccc3C2(C)C)cc1	HCV NS3 hel inh 36.2 (no result: core dimer inh) | NS3 hel confirm inactive | DNA FID counter-2 42.0
CCn1c(Cc2ccccc2)nnc1SCC(=O)Nc1nc2ccccc2s1	none
Cc1c(Cl)cccc1-c1ccc(/C=N/n2cnnc2)o1	none
Cc1ccc(S(=O)(=O)NC(=O)c2cc(C)n(-c3ccc(N(C)C)cc3)c2C)cc1	HCV NS3 hel inh 42 | NS3 hel confirm inactive | DNA FID counter-2 inactive
O=C1CC(Nc2ccc(N3CCOCC3)cc2)C(=O)N1c1cccc(C(F)(F)F)c1 (centres undefined)	HCV NS3 hel inh 48.3 | NS3 hel confirm inactive | DNA FID counter-2 inactive
CSc1nc2sc3c(c2c(=O)n1C)CCC3	none
CCc1c(C)nc(N2CCN(c3ccc(Cl)cc3)CC2)[nH]c1=O	none
CCCn1cnnc1CNC(=O)C1CCC(=O)N(CCc2ccc(OC)cc2)C1 (centres undefined)	none
Cc1ccc(S(=O)(=O)NC(=O)Nc2ccc(N(C)C)cc2)cc1	HCV NS3 hel inh 51 | NS3 hel confirm 70 | DNA FID counter-2 inactive
CCCCN(C=O)c1c(CC)nc2ccc(C(=O)N3CCCCC3)cn12	none (no result: core dimer inh, DNA FID counter-1, PABP FP inh, eIF4H inh, HCV NS3 hel inh)
Cc1ccc(/C=C(\CCC(=O)O)c2nc3ccccc3s2)cc1[N+](=O)[O-]	none
CCOc1cc(C2C3=C(CC(C)(C)CC3=O)OC3=C2C(=O)CC(C)(C)C3)cc([N+](=O)[O-])c1O	none
COC1(OC)N=C(N)C2(C#N)C(c3ccccc3)NC(C)=CC12C#N (centres undefined)	none
Cc1cccc(N=C2NC(=O)/C(=C/C=C/c3ccco3)S2)c1C	core dimer inh 58.6, PABP FP inh active, HCV NS3 hel inh 44.8 | NS3 hel confirm 88.2 | DNA FID counter-2 inactive | DNA FID DR inactive
c1cnc2ccc3ncccc3c2c1	none
O=C(CSc1ccsc1[N+](=O)[O-])N1CCN(c2ccccc2)CC1	none
O=C(O)CCC(=O)N1N=C(c2c(-c3ccccc3)c3cc(Cl)ccc3[nH]c2=O)CC1c1cccs1 (centres undefined)	HCV NS3 hel inh 37 | NS3 hel confirm 90 | DNA FID counter-2 inactive
O=S(=O)(NC1CCCCC1)c1ccc(Cl)s1	HCV NS3 hel inh 52 | NS3 hel confirm inactive | DNA FID counter-2 inactive
CCOC(=O)C1CCCN(C(=O)c2cc3c(=O)n(C)c4ccccc4c3n2C)C1 (centres undefined)	HCV NS3 hel inh 75 | NS3 hel confirm inactive | DNA FID counter-2 inactive
